This is an account of results in ChEMBL document CHEMBL4428034, “Bioactive Isoprenoid-Derived Natural Products from a Dongsha Atoll Soft Coral Sinularia erecta” (J Nat Prod, 2016).

Assay [1] relates to Neutrophil. Nature of the assay: Anti-inflammatory activity in FMLP/CB-stimulated human neutrophils assessed as inhibition of superoxide generation at 10 uM preincubated for 5 mins followed by cytochalasin B and FMLP stimulation for 3 mins and 10 mins respectively by ferricytochrome c reduction based assay relative to control. In kind it is functional. The method, boiled down: (§1)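 Percent inhibition at 10 μM relative to control in fMLP/CB-stimulated human neutrophils. Values are mean ± SEM (n = 3), with significance tested against the control value.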

Assay [2] has as its system Neutrophil. Nature of the assay: Anti-inflammatory activity in FMLP/CB-stimulated human neutrophils assessed as inhibition of superoxide generation preincubated for 5 mins followed by cytochalasin B and FMLP stimulation for 3 mins and 10 mins respectively by ferricytochrome c reduction based assay. In kind it is functional, cell-based. In a few lines:
(§2)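 In fMLP/CB-stimulated human neutrophils, IC50 was taken as the concentration giving 50% inhibition. Values are mean ± SEM (n = 3).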

The subject of assay [3] is Neutrophil. The assay can be described thus: Anti-inflammatory activity in FMLP/CB-stimulated human neutrophils assessed as inhibition of elastase release at 10 uM preincubated for 5 mins followed by FMLP/CB stimulation for 10 mins using MeO-Suc-Ala-Ala-Pro-Val-p-nitroanilide as substrate relative to control. In kind it is functional. In a few lines:
as §1

For assay [4], the system named is Neutrophil. Nature of the assay: Anti-inflammatory activity in FMLP/CB-stimulated human neutrophils assessed as inhibition of elastase release preincubated for 5 mins followed by FMLP/CB stimulation for 10 mins using MeO-Suc-Ala-Ala-Pro-Val-p-nitroanilide as substrate. The assay is classed as functional, cell-based. The method, boiled down: as §2
The test system of another assay is K562. The assay can be described thus: Cytotoxicity against human K562 cells assessed as growth inhibition after 3 days by alamar blue assay. The conditions noted are these: K562, 72 h. The assay is classed as functional, cell-based.
For another assay, the system named is MOLT-4. Nature of the assay: Cytotoxicity against human MOLT4 cells assessed as growth inhibition after 3 days by alamar blue assay. The conditions noted are these: MOLT-4, 72 h. In kind it is functional, cell-based. The method, boiled down: (§3)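 Cells were seeded at 5 × 10^3 to 1 × 10^4 per well and kept in a humidified 5% CO2 incubator. After 3 days in culture, Alamar Blue was added for 4 h and absorbance read at 595 nm. IC50 is the concentration that reduced cell growth by 50%.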
Background: Alamar Blue is a resazurin reagent that responds to reducing activity.

A further assay concerns CCRF-CEM. Nature of the assay: Cytotoxicity against human CCRF-CEM cells assessed as growth inhibition after 3 days by alamar blue assay. In kind it is functional, cell-based. The conditions noted are these: 72 h. The method, boiled down:
as §3

The inhibition is the change of the read-out against control, counted positive when it falls. Usually IC50 stands for the concentration that gives 50% inhibition.

In the case of `C=C(C)[C@@H]1C[C@H]2O[C@](O)(C1)C[C@@H](OC(C)=O)C(=O)/C=C(/C)C[C@@H]1OC(=O)[C@]23O[C@@H]13`, the inhibition at 10 µM in the assay on Neutrophil [1] was 100%; with Neutrophil [3], 113%. The IC50 in the assay on Neutrophil [2] worked out at 2.3 µM; in the assay on Neutrophil [4], 0.9 µM.
`C=C(C)[C@@H]1CCC(=C)[C@@H](OO)CCC(=C)[C@H]2CC[C@@](C)(O2)[C@@H](O)C1`: the IC50 is 9.2 µM in the assay with K562, over 10 µM in the assay on Neutrophil [2] and over 10 µM in the assay with Neutrophil [4]. The inhibition at 10 µM in the assay on Neutrophil [1] turned out to be 24%; in the assay with Neutrophil [3], 33%.
Consider `C=C(C)[C@H]1CC(=O)[C@@H]2[C@@H](C1)[C@H]1C(=O)O[C@H]3C[C@@]4(C)O[C@@H]2C(=O)[C@H]4[C@@H]13`, for which the inhibition at 10 µM in the assay on Neutrophil [1] was 16%; in the assay with Neutrophil [3], 18%. For the same compound, the IC50 with Neutrophil [2] and in the assay with Neutrophil [4] was over 10 µM throughout.
Consider `CCCCCCCCC/C(C)=C\C(=O)NCCc1ccc(O)cc1`, for which the IC50 is 9.7 µM with MOLT-4, 6.3 µM in the assay with CCRF-CEM, over 10 µM in the assay with Neutrophil [2] and 1 µM in the assay with Neutrophil [4]. Moreover, the inhibition at 10 µM in the assay on Neutrophil [1] stood at 48%; in the assay on Neutrophil [3], 102%.
Turning to `C=C(C(=O)OC)[C@H]1CC(=O)C[C@@H]2O[C@@H]3[C@H](C[C@](C)(O)CC2=O)OC(=O)[C@@]32O[C@@H]2C1`, the values for the inhibition at 10 µM in the assay on Neutrophil [1] and in the assay with Neutrophil [3] were 55% and 93%, respectively. The IC50 was found to be 8.5 µM in the assay with Neutrophil [2] and 3.8 µM with Neutrophil [4].
Consider `C=C(C)[C@@H]1CCC2=C[C@H](C[C@@]3(C)CC(=O)[C@H](CC(=O)C1)O3)OC2=O`, for which the inhibition at 10 µM worked out at 15% with Neutrophil [1] and 19% in the assay on Neutrophil [3]. In addition, the IC50 with Neutrophil [2] and in the assay with Neutrophil [4] was over 10 µM each time.
As to `C=C(C)C(CCC(C)=O)C[C@@H]1O[C@@]1(C)C/C=C/C(C)=O` (stereo partly specified), the IC50 in the assay with K562 is 8.6 µM; with MOLT-4, 9.7 µM; in the assay on Neutrophil [2] it was over 10 µM; in the assay with Neutrophil [4], over 10 µM. For the same compound, the inhibition at 10 µM in the assay with Neutrophil [1] turned out to be 13%; with Neutrophil [3], 17%.
As for `COC(=O)[C@@]1(CCl)O[C@@]2(O)C[C@H]1C[C@@H](O)[C@]13O[C@H]1[C@H](C[C@@]1(C)CC(=O)[C@H](C2)O1)OC3=O`, the inhibition at 10 µM in the assay with Neutrophil [1] was 7%; with Neutrophil [3] it was 14%. Moreover, the IC50 in the assay on Neutrophil [2] and in the assay with Neutrophil [4] was over 10 µM throughout.
As to `CC[C@H](Nc1ncnc2[nH]cnc12)c1nc2cccc(F)c2c(=O)n1-c1ccccc1` [IDELALISIB], the inhibition at 10 µM amounted to 103% with Neutrophil [1] and 100% in the assay on Neutrophil [3]. Besides, the IC50 in the assay with Neutrophil [2] came to 0.07 µM; in the assay with Neutrophil [4], 0.3 µM.
